We go through 18 compounds from ChEMBL document CHEMBL3352233, “N-[6-(4-butanoyl-5-methyl-1H-pyrazol-1-yl)pyridazin-3-yl]-5-chloro-1-[2-(4-methylpiperazin-1-yl)-2-oxoethyl]-1H-indole-3-carboxamide (SAR216471), a novel intravenous and oral, reversible, and directly acting P2Y12 antagonist” (J Med Chem, 2014).

The nature of data set [1]: Permeability across human Caco2 cells. The format is ADME, cell-based. Conditions: Caco-2, read-out: permeability. The gist of the method: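 Permeation is measured across a Caco2 cell monolayer and reported in 10⁻⁷ cm·s⁻¹.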
Data set [2] in a line: Metabolic stability in mouse liver microsomes assessed as compound metabolism after 20 mins incubation in presence of 1 mM NADPH. The format is ADME. Conditions: read-out: Drug metabolism. The gist of the method: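 Compound incubated with mouse hepatic microsomal fractions for 20 min with 1 mM NADPH. Read-out is % metabolism, meaning 100 minus % unchanged compound.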
Background: Microsomes from liver hold many membrane-bound enzymes, among them those of drug oxidation.

The subject of data set [3] is Hepatocyte. Description: Intrinsic metabolic clearance in human hepatocytes measured assessed as CYP3A4 contribution per 10^6 cells after 24 hrs. Format: ADME, cell-based.
A short description of data set [4]: Metabolic stability in rat liver microsomes assessed as compound metabolism after 20 mins incubation in presence of 1 mM NADPH. Conditions: liver microsomes, read-out: Drug metabolism. The format is ADME. The gist of the method:
(§1)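 Hepatic microsomal fractions are incubated with compound for 20 min with 1 mM NADPH. Result is reported as % metabolized, i.e. 100 minus % unchanged compound.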

The subject of data set [5] is Hepatocyte. The data set is described as follows: Intrinsic metabolic clearance in human hepatocytes measured per 10^6 cells after 24 hrs. Format: ADME, cell-based. The gist of the method:
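Human hepatocytes incubated with compound for 24 h to measure in vitro metabolism. Clearance reported in mL·h⁻¹·(10⁶ hepatocytes)⁻¹.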

Data set [6] has as its target P2Y purinoceptor 12 (Homo sapiens, UniProt Q9H244). Description: Displacement of [33P]2MeS-ADP from P2Y12 receptor (unknown origin) transfected in CHO cells after 30 mins by scintillation counting analysis. Format: cell-based. The gist of the method: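 P2Y12-expressing CHO cells (35 × 10³/sample) in PBS with 1 mM EDTA and 0.2% BSA are exposed to compound for 30 min. [³³P]2-MeS-ADP (0.16 nM) is then added for 15 min at 20 °C, in triplicate. Filtration separates free from bound ligand, followed by scintillation counting. Nonspecific binding uses 1 mM unlabeled ADP. IC50 comes from a four-parameter logistic fit with asymptotes fixed at 0 and 100. n = 2.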

A short description of data set [7]: Metabolic stability in human liver microsomes assessed as compound metabolism after 20 mins incubation in presence of 1 mM NADPH. Format: ADME. Conditions: liver microsomes, read-out: Drug metabolism. The gist of the method:
as §1

The subject of data set [8] is Rattus norvegicus. The data set is described as follows: Ex vivo inhibition of platelet aggregation in po dosed Sprague-Dawley rat after 2 hrs. Format: functional. The gist of the method:
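Oral gavage in male Sprague−Dawley rats (250−300 g, 6 per batch), vehicle 5% glucose water with 5% Cremophor and 3% glycofurol. Blood is collected 2 h after dosing from the abdominal aorta into 3.8% citrate under pentobarbital. PRP is prepared at 300g for 5 min. ADP-induced aggregation is quantified as the 6-min absorbance AUC, given as % inhibition.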

Data set [9] deals with Salmonella typhimurium. Description: Mutagenicity in Salmonella typhimurium by Ames II test in presence of liver S9 fraction. Conditions: salmonella enterica subsp. enterica serovar typhimurium. Format: toxicity, organism-based. In general terms: In the Ames test, an excess of revertant colonies over the control signals mutagenicity.
For data set [10], the system named is Salmonella typhimurium. Description: Mutagenicity in Salmonella typhimurium by Ames II test in absence of liver S9 fraction. The format is toxicity, organism-based. Conditions: salmonella enterica subsp. enterica serovar typhimurium.
The test system of data set [11] is Rattus norvegicus. Description: Ex vivo inhibition of platelet aggregation in Sprague-Dawley rat at 10 mg/kg, po after 6 hrs. Conditions: for inhibition in vivo at 10 mg/kg: Rattus norvegicus, Sprague-Dawley, po, 6 h. Format: functional. The gist of the method: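 Time-course study in Sprague−Dawley rats after a 10 mg/kg oral dose in glucose/Cremophor/glycofurol vehicle. Aortic citrated blood is sampled at intervals over the hours after dosing. PRP is prepared at 300g for 5 min. ADP-induced aggregation is measured as the 6-min absorbance AUC and reported as % inhibition.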

The subject of data set [12] is Rattus norvegicus. The data set is described as follows: Ex vivo inhibition of platelet aggregation in Sprague-Dawley rat at 10 mg/kg, po after 2 hrs. The format is functional. Conditions: Rattus norvegicus, Sprague-Dawley, po, 2 h. The gist of the method:
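Male Sprague−Dawley rats (250−300 g), 6 per batch, are dosed by stomach tube at 10 mL/kg of a 1 mg/mL solution in 5% glucose water containing 5% Cremophor and 3% glycofurol. At 2 h, aortic blood is drawn into 3.8% citrate (1:9) under pentobarbital. PRP is prepared at 300g for 5 min. ADP aggregation is read as the 6-min absorbance AUC and expressed as % inhibition.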

The source made the active and inactive calls. The calls are words filed in the database; no cut-off is given here.

P2Y purinoceptor 12, sequence (Q9H244 whole entry): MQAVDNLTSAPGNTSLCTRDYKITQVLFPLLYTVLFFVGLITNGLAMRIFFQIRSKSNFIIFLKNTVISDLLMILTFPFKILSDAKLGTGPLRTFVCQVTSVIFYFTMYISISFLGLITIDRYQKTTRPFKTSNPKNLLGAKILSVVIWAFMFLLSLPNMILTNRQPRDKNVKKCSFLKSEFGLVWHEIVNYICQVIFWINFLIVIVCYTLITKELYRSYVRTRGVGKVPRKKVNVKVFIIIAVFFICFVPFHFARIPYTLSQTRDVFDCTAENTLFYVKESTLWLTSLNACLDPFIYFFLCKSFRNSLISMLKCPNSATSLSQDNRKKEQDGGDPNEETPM

In general, IC50 refers to the concentration that gives 50% inhibition. On to `CCCC(=O)c1cnn(-c2ccc(NC(=O)c3cn(CC(=O)N4CCN(C)CC4)c4ccc(Cl)cc34)c(C#N)c2)c1C`, for which, in [1], the Papp turned out to be 3.3 ×10⁻⁶ cm/s. In addition, the metabolised at 20 min in data set [2] was determined as 8%; in data set [4], 18%; in data set [7], 61%. Moreover, the Activity in [3] worked out at 67%. This compound also had a CLH in data set [5] of 0.143 mL/h. Besides, the half-maximal inhibitory concentration (IC50) in data set [6] worked out at 48 nM.

Usually ED50 stands for the midpoint of the dose-response relation. Read a high ED50 as a need for a large dose. For `CCCSc1nc(N[C@@H]2C[C@H]2c2ccc(F)c(F)c2)c2nnn([C@@H]3C[C@H](OCCO)[C@@H](O)[C@H]3O)c2n1` [TICAGRELOR], in data set [1], the Papp came to 7.5 ×10⁻⁶ cm/s. Moreover, the ED50 in data set [8] worked out at 1.59 mg/kg. Besides, the metabolised at 20 min in data set [7] turned out to be 20%.

With `CCCC(=O)c1cnn([C@H]2CC[C@H](NC(=O)c3cn(CC(=O)N4CCN(C)CC4)c4ccc(Cl)cc34)CC2)c1C`, the Papp in data set [1] is 0.1 ×10⁻⁶ cm/s. Further, the metabolised at 20 min in data set [2] was 11%; in [4], 32%; in data set [7], 73%. For the same compound, the Activity in data set [3] was found to be 64%. Further, the CLH in data set [5] was 0.171 mL/h. For the same compound, the IC50 in [6] came out at 40 nM.

Take `CC(=O)Oc1cc2c(s1)CCN(C(C(=O)C1CC1)c1ccccc1F)C2` (configuration not stated): the ED50 in data set [8] was 0.46 mg/kg.

In the case of `CCCC(=O)c1cnn(-c2ccc(N)c(C(N)=O)c2)c1C`, the Activity result in data set [9] and in data set [10] was “Non-toxic” in each case.

For orientation: inhibition in vivo means the relative decrease from the control value, in per cent. The low end stands for little suppression, the high end for strong suppression. For `CCCC(=O)c1cnn(-c2ccc(NC(=O)c3cn(CC(=O)N4CCN(Cc5cc(C)on5)CC4)c4ccc(Cl)cc34)cc2)c1C`, in [1], the Papp is 0.6 ×10⁻⁶ cm/s. In addition, the figures for the inhibition in vivo at 10 mg/kg in data set [11] and in [12] were 60% and 72%, respectively. Also, the metabolised at 20 min in data set [4] was found to be 31%; in [7] it was 87%. In addition, the IC50 in data set [6] came out at 11 nM.

With `CCCC(=O)c1cnn(-c2ccc(NC(=O)c3cn(CC(=O)N4CCN5CCN(C)C(=O)C5C4)c4ccc(Cl)cc34)cc2)c1C` (single isomer, unassigned; 103), in [11], the inhibition entry was “inactive”.

With `CCCC(=O)c1cnn(-c2ccc(NC(=O)c3cn(CC(=O)N4CCN(CCOC)CC4)c4ccc(Cl)cc34)cc2)c1C`, in data set [1], the Papp was found to be 4.3 ×10⁻⁶ cm/s. The inhibition in vivo at 10 mg/kg was 65% in data set [11] and 68% in data set [12]. Besides, the metabolised at 20 min in data set [4] was found to be 11%; in data set [7], 47%. In data set [6], this compound yielded an IC50 of 15 nM.

As for `CCCC(=O)c1cnn(-c2ccc(N)c(C#N)c2)c1C`, the Activity result in data set [9] and in [10] was “Non-toxic” in each case.

Consider `CCCC(=O)c1cnn(-c2ccc(N)nc2)c1C`, for which the Activity entry in data set [9] and in data set [10] was “Non-toxic” in each case.

Consider `CCCC(=O)c1cnn(-c2ccc(O)cc2)c1C`, for which the Activity result in [9] and in [10] was “Non-toxic” throughout.

With `CCCC(=O)c1cnn(-c2ccc(N)nn2)c1C`, the Activity entry in [9] and in data set [10] was “Non-toxic” throughout.

`COC(=O)[C@H](c1ccccc1Cl)N1CCc2sccc2C1` [CLOPIDOGREL] displayed a median effective dose (ED50) in [8] of 2.6 mg/kg.

For `CCCC(=O)c1cnn(-c2cnc(N)s2)c1C`, the values for the Activity result in data set [9] and in data set [10] were “Toxic” and “Non-toxic”, respectively.

In the case of `CCCC(=O)c1cnn(-c2ccc(N)cn2)c1C`, the Activity result in [9] is reported as “Toxic”; in data set [10], “Non-toxic”.

Take `CCCC(=O)c1cnn(-c2cnc(N)cn2)c1C`: the Activity result in data set [9] and in data set [10] was “Non-toxic” each time.

Turning to `CCCC(=O)c1cnn(-c2ccc(N)c(C(=O)N(C)C)c2)c1C`, the figures for the Activity entry in data set [9] and in data set [10] were “Toxic” and “Non-toxic”, respectively.

As for `CCCC(=O)c1cnn(-c2ccc3c(c2)OCCN3)c1C`, the Activity entry in data set [9] and in data set [10] was “Non-toxic” in each case.
